ChEMBL document CHEMBL1641445, “Synthesis, antiprotozoal, antimicrobial, β-hematin inhibition, cytotoxicity and methemoglobin (MetHb) formation activities of bis(8-aminoquinolines)” (Bioorg Med Chem, 2011)
Calls of active or inactive are those of the source. No cut-off for these calls is given here.

How the values were obtained:
[1] = Hematotoxicity against RBC assessed as formation of methemoglobin at 20 ug/ml relative to control; assay type: cell-based; details: erythrocyte
Summary of the method: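 Metabolism-linked methemoglobin toxicity in vitro. Percent MetHb formation was determined at 20 µg/mL of compound relative to vehicle control.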

[2] = system: Plasmodium falciparum; assay: Antimalarial activity against chloroquine-resistant Plasmodium falciparum W2 by LDH assay; assay type: functional, organism-based; details: Plasmodium falciparum, W2; read-out: IC50
Summary of the method: (§1)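 Antiplasmodial activity was measured in vitro against P. falciparum blood-stage cultures. Read-out was parasite lactate dehydrogenase (LDH) activity, with IC50 values expressed in µg/mL. The same protocol was used for the D6 and W2 strains.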

[3] = system: Vero; assay: Cytotoxicity against african green monkey Vero cells up to 10 ug/ml by neutral red assay; assay type: cell-based; details: chlorocebus sabaeus
Summary of the method: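 Vero (monkey kidney) cells were exposed up to a highest concentration of 10 µg/mL. Viability was read by neutral red uptake.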

[4] = Inhibition of beta-hematin formation; assay type: functional
[5] = system: Plasmodium berghei; assay: Antimalarial activity against Plasmodium berghei infected in mouse assessed as negative parasitemia level at 10 mg/kg, po qd for 4 days measured up to 7 days; assay type: functional, organism-based; design: dose 10 mg/kg
Summary of the method: (§2)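 Mice infected with P. berghei (sensitive strain), 6 per group, dosed orally at 10–100 mg/kg/day × 4. Suppression meant negative parasitemia in all treated animals up to D+7. Survivors were counted at D+60.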

[6] = system: Leishmania donovani; assay: Antileishmanial activity against promastigotes of Leishmania donovani by alamar blue assay; assay type: functional, organism-based; details: Leishmania donovani; for IC50: read-out: IC50
[7] = system: Plasmodium berghei; assay: Antimalarial activity against Plasmodium berghei infected in mouse assessed as complete elimination of malaria parasites from animals at 25 mg/kg, po qd for 4 days measured up to 60 days; assay type: functional, organism-based; design: dose 25 mg/kg
Summary of the method: (§3)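 Rodent P. berghei (sensitive strain) blood-schizontocidal model, 6 mice per group. Compounds were given orally once daily for 4 days at 10, 25, 50 or 100 mg/kg/day. Cure meant complete parasite elimination with survival to day D+60.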

[8] = system: Plasmodium berghei; assay: Antimalarial activity against Plasmodium berghei infected in mouse assessed as complete elimination of malaria parasites from animals at 50 mg/kg, po qd for 4 days measured up to 60 days; assay type: functional, organism-based; design: dose 50 mg/kg; summary of the method: as §3
[9] = system: Plasmodium berghei; assay: Antimalarial activity against Plasmodium berghei infected in mouse assessed as complete elimination of malaria parasites from animals at 100 mg/kg, po qd for 4 days measured up to 60 days; assay type: functional, organism-based; design: dose 100 mg/kg; summary of the method: as §3
[10] = system: Staphylococcus aureus; assay: Antibacterial activity against Staphylococcus aureus by CLSI method; assay type: functional, organism-based
[11] = system: Staphylococcus aureus; assay: Antibacterial activity against methicillin-resistant Staphylococcus aureus ATCC 43300 by CLSI method; assay type: functional, organism-based
Summary of the method: (§4)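 Broth dilution method (NCCLS M7-A5). […] MIC is the lowest concentration allowing no detectable growth. MBC is the lowest concentration killing the organism. Highest test concentration was 20 µg/mL.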

[12] = system: Mycobacterium intracellulare; assay: Antibacterial activity against Mycobacterium intracellular ATCC 23068 by CLSI method; assay type: functional, organism-based
[13] = system: Mycobacterium intracellulare; assay: Antibacterial activity against Mycobacterium intracellular ATCC 23068 at 20 ug/ml by CLSI method; assay type: functional, organism-based
[14] = system: Candida albicans; assay: Antifungal activity against Candida albicans ATCC 90028; assay type: functional, organism-based
[15] = system: Candida albicans; assay: Antifungal activity against Candida albicans ATCC 90028 at 20 ug/ml; assay type: functional, organism-based
[16] = system: Cryptococcus neoformans; assay: Antifungal activity against Cryptococcus neoformans ATCC 90113; assay type: functional, organism-based
[17] = system: Aspergillus fumigatus; assay: Antifungal activity against Aspergillus fumigatus ATCC 90906 at 20 ug/ml; assay type: functional, organism-based
[18] = system: Nakaseomyces glabratus; assay: Antifungal activity against Candida glabrata at 20 ug/ml; assay type: functional, organism-based
[19] = system: Pichia kudriavzevii; assay: Antifungal activity against Candida krusei at 20 ug/ml; assay type: functional, organism-based
[20] = system: Plasmodium falciparum; assay: Antimalarial activity against chloroquine-sensitive Plasmodium falciparum D6 by LDH assay; assay type: functional, organism-based; details: Plasmodium falciparum, D6; read-out: IC50; summary of the method: as §1
[21] = system: Cryptococcus neoformans; assay: Antifungal activity against Cryptococcus neoformans ATCC 90113 at 20 ug/ml; assay type: functional, organism-based
[22] = system: Staphylococcus aureus; assay: Antibacterial activity against methicillin-resistant Staphylococcus aureus ATCC 43300 at 20 ug/ml by CLSI method; assay type: functional, organism-based; summary of the method: as §4
[23] = system: Plasmodium berghei; assay: Antimalarial activity against Plasmodium berghei infected in mouse assessed as negative parasitemia level at 100 mg/kg, po qd for 4 days measured up to 7 days; assay type: functional, organism-based; design: dose 100 mg/kg; summary of the method: as §2

SMILES: COc1cc(NC(C)CCCNC(=O)N[C@H](CCCN)C(=O)NCCCC(C)Nc2cc(OC)cc3ccc(C(C)(C)C)nc23)c2nc(C(C)(C)C)ccc2c1.Cl (stereo partly specified)
- Methemoglobin formation [1]: 2.3%
- IC50 [2]: 0.3 µg/mL
- Activity [3]: Non-toxic
- IC50 [4]: 10.8 µM
- Activity [5]: Active
- IC90 [6]: 34 µg/mL
- IC50 [6]: 20 µg/mL
- Activity [7]: Active
- Activity [8]: Active
- Activity [9]: Active
- IC50 [10]: 2.73 µg/mL
- MBC [10]: 5 µg/mL
- MIC [10]: 5 µg/mL
- IC50 [11]: 1.78 µg/mL
- MBC [11]: 5 µg/mL
- MIC [11]: 5 µg/mL
- IC50 [12]: 10 µg/mL
- MIC [12]: 20 µg/mL
- MBC [13]: inactive
- IC50 [14]: > 20 µg/mL
- MFC [15]: inactive
- MIC [15]: inactive
- IC50 [16]: 9.97 µg/mL
- MFC [16]: 20 µg/mL
- Activity [17]: inactive
- Activity [18]: inactive
- Activity [19]: inactive

SMILES: COc1cc(NC(C)CCCNC(=S)NCCCC(C)Nc2cc(OC)cc3cccnc23)c2ncccc2c1.Cl.Cl (stereo unspecified)
- Methemoglobin formation [1]: 3.7%
- IC50 [20]: 2.3 µg/mL
- IC50 [2]: 2.4 µg/mL
- Activity [3]: Non-toxic
- IC50 [4]: > 1000 µM
- IC90 [6]: 20 µg/mL
- IC50 [6]: 4 µg/mL
- IC50 [11]: 3 µg/mL
- MBC [11]: 10 µg/mL
- MIC [11]: 5 µg/mL
- IC50 [12]: 4.5 µg/mL
- IC50 [14]: 10 µg/mL
- MFC [15]: inactive
- MFC [21]: inactive
- MIC [21]: inactive
- IC50 [16]: 15 µg/mL
- Activity [17]: inactive
- Activity [18]: inactive
- Activity [19]: inactive

SMILES: COc1cc(NC(C)CCCNC(=O)CC[C@H](N)C(=O)NCCCC(C)Nc2cc(OC)cc3cccnc23)c2ncccc2c1.Cl (stereo partly specified)
- Methemoglobin formation [1]: 13.35%
- Activity [3]: Non-toxic
- IC50 [4]: 85 µM
- Activity [5]: Active
- IC90 [6]: 35 µg/mL
- IC50 [6]: 16 µg/mL
- Activity [7]: Active
- Activity [8]: Active
- Activity [9]: Active
- IC50 [11]: 15 µg/mL
- MIC [11]: 20 µg/mL
- IC50 [12]: 15 µg/mL
- MIC [12]: 20 µg/mL
- MBC [13]: inactive
- MBC [22]: inactive
- IC50 [15]: Not Active
- MFC [15]: inactive
- MIC [15]: inactive
- IC50 [16]: 15 µg/mL
- MFC [16]: 20 µg/mL
- MIC [16]: 20 µg/mL
- Activity [17]: inactive
- Activity [18]: inactive
- Activity [19]: inactive

SMILES: COc1cc(NC(C)CCCNCCNCCNCCCC(C)Nc2cc(OC)cc3cccnc23)c2ncccc2c1.Cl.Cl (stereo unspecified)
- Methemoglobin formation [1]: 8.4%
- IC50 [20]: 2.6 µg/mL
- IC50 [2]: 1.5 µg/mL
- Activity [3]: Non-toxic
- IC50 [4]: 180 µM
- Activity [5]: Active
- IC90 [6]: 27 µg/mL
- Activity [7]: Active
- Activity [8]: Active
- Activity [9]: Active
- IC50 [12]: 10 µg/mL
- MBC [12]: 20 µg/mL
- MIC [12]: 20 µg/mL
- IC50 [22]: Not Active
- MBC [22]: inactive
- MIC [22]: inactive
- IC50 [15]: Not Active
- MFC [15]: inactive
- MIC [15]: inactive
- IC50 [16]: 15 µg/mL
- MFC [16]: 20 µg/mL
- MIC [16]: 20 µg/mL
- Activity [17]: inactive
- Activity [18]: inactive
- Activity [19]: inactive

SMILES: COc1cc(NC(C)CCCNCOC(=O)NCCCC(C)Nc2cc(OC)cc3cccnc23)c2ncccc2c1.Cl.Cl (stereo unspecified)
- Methemoglobin formation [1]: 5.3%
- IC50 [20]: 2.6 µg/mL
- Activity [3]: Non-toxic
- IC50 [4]: 101 µM
- IC90 [6]: 38 µg/mL
- IC50 [6]: 20 µg/mL
- Activity [23]: Active
- IC50 [15]: Not Active
- MFC [15]: inactive
- MIC [15]: inactive
- IC50 [16]: 4.5 µg/mL
- MFC [16]: 5 µg/mL
- MIC [16]: 5 µg/mL
- Activity [17]: inactive
- Activity [18]: inactive
- Activity [19]: inactive

SMILES: COc1cc(NC(C)CCCNC(=O)NC(CCCCN)C(=O)NCCCC(C)Nc2cc(OC)cc3ccc(C(C)(C)C)nc23)c2nc(C(C)(C)C)ccc2c1.Cl (single isomer, unassigned)
- Methemoglobin formation [1]: 2.25%
- IC50 [2]: 1.3 µg/mL
- Activity [3]: Non-toxic
- IC50 [4]: 45 µM
- IC90 [6]: 36 µg/mL
- IC50 [6]: 21 µg/mL
- Activity [23]: Active
- IC50 [10]: 2.58 µg/mL
- MBC [10]: 5 µg/mL
- MIC [10]: 5 µg/mL
- IC50 [11]: 1.97 µg/mL
- MBC [11]: 5 µg/mL
- MIC [11]: 5 µg/mL
- IC50 [12]: 7.12 µg/mL
- MIC [12]: 20 µg/mL
- MBC [13]: inactive
- IC50 [14]: 17.9 µg/mL
- MIC [14]: 20 µg/mL
- MFC [15]: inactive
- IC50 [16]: 6.45 µg/mL
- MFC [16]: 10 µg/mL
- MIC [16]: 10 µg/mL
- Activity [17]: inactive
- Activity [18]: inactive
- Activity [19]: inactive
